Measurements taken from ChEMBL document CHEMBL4321800, “Synthesis, Identification, and Structure-Activity Relationship Analysis of GATA4 and NKX2-5 Protein-Protein Interaction Modulators” (J Med Chem, 2019).

Legend:
Assay type in all cases: cell-based
[1] = biological target: Homeobox protein Nkx-2.5 (Mus musculus) (UniProt P42582); assay: Enhancement of mouse NKX2-5 expressed in Chlorocebus aethiops COS1 cells harboring 3xHA reporter gene assessed as protein-induced transcriptional activity at 10 uM after 24 hrs by luciferase reporter gene assay relative to control
Sequence of Homeobox protein Nkx-2.5 (Mus musculus) (P42582 whole entry): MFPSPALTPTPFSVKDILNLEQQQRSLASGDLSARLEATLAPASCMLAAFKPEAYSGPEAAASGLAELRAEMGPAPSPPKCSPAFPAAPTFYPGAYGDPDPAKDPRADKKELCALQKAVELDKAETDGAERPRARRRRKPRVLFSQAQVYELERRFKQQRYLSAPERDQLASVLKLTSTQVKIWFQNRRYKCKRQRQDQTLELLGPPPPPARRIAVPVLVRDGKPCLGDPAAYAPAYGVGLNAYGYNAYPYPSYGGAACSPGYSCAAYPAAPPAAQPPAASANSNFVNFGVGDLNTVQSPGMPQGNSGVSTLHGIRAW
Outline: (§1)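 COS-1 cells seeded 14 000/well and grown overnight. Transfection for 6 h in serum- and antibiotic-free medium with pGL3-3xHA reporter (100 ng/well) and pMT2-NKX2-5 (25 ng/well), Fugene 6 1:3. Compound or 0.1% DMSO vehicle for 24 h, then luciferase luminescence. Triplicate wells with Grubbs outlier removal, % of control.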

[2] = biological target: Homeobox protein Nkx-2.5 (Mus musculus) (UniProt P42582); assay: Inhibition of mouse NKX2-5 expressed in Chlorocebus aethiops COS1 cells harboring 3xHA reporter gene assessed as protein-induced transcriptional activity at 10 uM after 24 hrs by luciferase reporter gene assay relative to control; parameters: scale not given: the % may be the effect or the level left; outline: as §1
[3] = tested on: COS-1; assay: Cytotoxicity against Chlorocebus aethiops COS1 cells assessed as reduction in cell viability at 10 uM after 24 hrs by CellTiter-Glo Luminescent Cell Viability assay relative to control; conditions: cos-1, 24 h
Outline: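 Intracellular ATP read-out (CellTiter-Glo) in COS-1 cells plated and treated as for MTT, 24 h exposure, doxorubicin as positive control. Plates equilibrated 30 min at room temperature, washed with PBS, reagent added, mixed 2 min, 15 min at room temperature, then luminescence. Mean + SEM of three independent experiments, % of vehicle-treated cells.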

[4] = biological target: Transcription factor GATA-4 (Mus musculus) (UniProt Q08369); assay: Modulation of mouse GATA4 expressed in Chlorocebus aethiops COS1 cells harboring NP-112 reporter gene assessed as BNP promoter-driven transcriptional activity at 10 uM after 24 hrs by luciferase reporter gene assay relative to control
Sequence of Transcription factor GATA-4 (Mus musculus) (Q08369 whole entry): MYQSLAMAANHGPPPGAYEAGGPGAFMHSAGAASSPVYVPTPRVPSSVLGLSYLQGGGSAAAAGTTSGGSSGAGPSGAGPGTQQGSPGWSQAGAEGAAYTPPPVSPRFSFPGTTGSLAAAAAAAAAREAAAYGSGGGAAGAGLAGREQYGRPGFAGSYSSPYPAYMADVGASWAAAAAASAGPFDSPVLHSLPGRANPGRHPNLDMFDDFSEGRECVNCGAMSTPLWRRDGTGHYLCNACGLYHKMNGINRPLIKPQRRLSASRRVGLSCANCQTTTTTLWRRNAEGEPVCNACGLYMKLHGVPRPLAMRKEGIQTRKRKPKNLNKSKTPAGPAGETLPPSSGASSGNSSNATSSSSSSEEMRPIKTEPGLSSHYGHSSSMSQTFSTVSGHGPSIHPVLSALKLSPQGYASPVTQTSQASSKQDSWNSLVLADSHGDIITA
Outline: (§2)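 GATA reporter assay: COS-1 cells (14 000/well, overnight) transfected 6 h serum/antibiotic-free with NP-112 reporter (tandem GATA sites plus rat BNP minimal promoter, 100 ng/well) and pMT2-GATA4 (25 ng/well), Fugene 6 1:3. Treated 24 h with compound or 0.1% DMSO. Luminescence read; triplicates, Grubbs outliers removed, % of control.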

[5] = biological target: T1, GATA4/NKX2-5 (Mus musculus) (UniProt Q08369+P42582); assay: Inhibition of mouse GATA4/mouse NKX2-5 protein-protein interaction expressed in Chlorocebus aethiops COS1 cells harboring 3xHA reporter gene assessed as transcriptional synergy at 10 uM after 24 hrs by luciferase reporter gene assay relative to control; parameters: scale not given: the % may be the effect or the level left
Outline: (§3)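 COS-1 cells seeded 14 000/well, grown overnight, then transfected for 6 h in serum- and antibiotic-free medium with pGL3-3xHA reporter (three NKX2-5 sites, 100 ng/well) plus pMT2-GATA4 and pMT2-NKX2-5 (total 50 ng/well), Fugene 6 at 1:3 DNA/reagent. Compound or 0.1% DMSO vehicle for 24 h, then luminescence read. Triplicates, Grubbs outliers removed, expressed as % of control.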

[6] = tested on: COS-1; assay: Induction of necrosis in Chlorocebus aethiops COS1 cells assessed as LDH release at 1 to 30 uM after 24 hrs by LDH assay relative to control; conditions: cos-1, 24 h
Outline: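 COS-1 cells in DMEM with 10% FBS at 37 °C, 5% CO₂, plated 10 000/well and exposed next day to 1–30 μM for 24 h. Medium samples mixed with NAD, iodonitrotetrazolium, lactate and phenazine methosulfate in 0.2 M Tris-HCl pH 8.2, 30 min at room temperature. Stopped with acetic acid, A490 read and normalized to maximal and spontaneous release.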

[7] = biological target: Transcription factor GATA-4 (Mus musculus) (UniProt Q08369); assay: Enhancement of mouse GATA4 expressed in Chlorocebus aethiops COS1 cells harboring NP-112 reporter gene assessed as BNP promoter-driven transcriptional activity at 10 uM after 24 hrs by luciferase reporter gene assay relative to control; outline: as §2
[8] = biological target: Transcription factor GATA-4 (Mus musculus) (UniProt Q08369); assay: Inhibition of mouse GATA4 expressed in Chlorocebus aethiops COS1 cells harboring NP-112 reporter gene assessed as BNP promoter-driven transcriptional activity at 10 uM after 24 hrs by luciferase reporter gene assay relative to control; parameters: scale not given: the % may be the effect or the level left; outline: as §2
[9] = biological target: T1, GATA4/NKX2-5 (Mus musculus); assay: Modulation of mouse GATA4/mouse NKX2-5 protein-protein interaction expressed in Chlorocebus aethiops COS1 cells harboring 3xHA reporter gene assessed as transcriptional synergy at 10 uM after 24 hrs by luciferase reporter gene assay relative to control; outline: as §3
[10] = biological target: Homeobox protein Nkx-2.5 (Mus musculus) (UniProt P42582); assay: Modulation of mouse NKX2-5 expressed in Chlorocebus aethiops COS1 cells harboring 3xHA reporter gene assessed as protein-induced transcriptional activity at 10 uM after 24 hrs by luciferase reporter gene assay relative to control; outline: as §1
[11] = tested on: COS-1; assay: Cytotoxicity against Chlorocebus aethiops COS1 cells assessed as reduction in cell viability at 10 uM after 24 hrs by MTT assay relative to control; conditions: cos-1, 24 h
Outline: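 COS-1 cells plated 10 000/well, exposed next day for 24 h (range 1–30 μM). Incubated with 0.5 mg/mL MTT for 2 h at 37 °C, formazan dissolved in DMSO, A550 minus A650 background. Means of 2–3 independent experiments with triplicate wells, % of vehicle-treated cells; toxic if viability fell >10% at 10 μM.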

[12] = biological target: T1, GATA4/NKX2-5 (Mus musculus); assay: Enhancement of mouse GATA4/mouse NKX2-5 protein-protein interaction expressed in Chlorocebus aethiops COS1 cells harboring 3xHA reporter gene assessed as transcriptional synergy at 10 uM after 24 hrs by luciferase reporter gene assay relative to control; outline: as §3

| Activity [4] | Activity [9] | Activity [10] | SMILES | Activity [6] | further results |
| --- | --- | --- | --- | --- | --- |
| – | – | – | Cc1onc(-c2ccccc2)c1C(=O)Nc1ccc(C(=O)OCCC#N)cc1 | – | Activity [1]: 130% |
| 48% | – | – | CCN(CC)c1ccc(NC(=O)c2cnsc2)cc1 | < 8% | Activity [2]: 16%; Activity [3]: Non-Toxic; Activity [5]: 27% |
| – | – | – | CN(C)c1ccc(/N=C/c2c[nH]nc2-c2ccc(F)cc2)cc1 | – | Activity [7]: 120%; Activity [1]: 140% |
| – | 52% | 65% | CCN(CC)c1ccc(NC(=O)c2cnc(SC)n2-c2ccc(F)cc2)cc1 | < 8% | Activity [8]: 45% |
| – | – | – | CCN(CC)c1ccc(NC(=O)c2c(C)noc2-c2ccccc2)cc1 | < 8% | Activity [2]: 29%; Activity [11]: > 10%; Activity [5]: 29% |
| – | – | – | CC(=O)N(Cc1ccc(N(C)C)cc1)c1c(-c2ccccc2)noc1C | < 8% | Activity [11]: > 10%; Activity [8]: 47%; Activity [5]: 28% |
| – | – | – | Cc1onc(-c2ccccc2)c1C(=O)N(C)c1ccc(C(=O)O)cc1 | – | Activity [12]: 130% |
| – | – | – | C#CC[N+](CC)(CC)c1ccc(NC(=O)c2c(-c3ccccc3)noc2C)cc1 | – | Activity [1]: 120% |
| 58% | 33% | 39% | CCN(CC)c1ccc(NC(=O)c2csc(C)c2-c2ccccc2)cc1 | < 8% | Activity [11]: Non-Toxic |
| – | 65% | – | CCN(CC)c1ccc(NC(=O)c2c(-c3cccc([N+](=O)[O-])c3)noc2C)cc1 | < 8% | Activity [11]: Non-Toxic |
| 100% | 90% | – | Cc1onc(-c2ccccc2)c1C(=O)Nc1ccc(C(=O)OCCCCC#N)cc1 | – | Activity [1]: 150% |
| 66% | 31% | 53% | Cc1onc(-c2ccccc2)c1C(=O)Nc1ccc2oc(-c3ccccc3)cc(=O)c2c1 | < 8% | – |
| – | 98% | 97% | Cc1onc(-c2ccccc2)c1C(=O)Nc1ccc(C(=O)OCCCC#N)cc1 | – | Activity [7]: 110% |
| – | – | – | CCN(CC)c1ccc(NC(=O)c2cnc3ncccn23)cc1 | < 8% | Activity [7]: 130%; Activity [12]: 140%; Activity [1]: 120% |
| 80% | 53% | 73% | C=CCN(Cc1ccc(N(CC)CC)cc1)c1c(-c2ccccc2)noc1C | < 8% | – |
| – | 25% | – | CCN(CC)c1ccc(NC(=O)c2csc([N+](=O)[O-])c2)cc1 | < 8% | Activity [2]: 26%; Activity [8]: 23%; Activity [5]: 25% |
| – | – | – | Cc1cc(-c2onc(C)c2C(=O)Nc2ccc3oc(-c4ccccc4)cc(=O)c3c2)no1 | – | Activity [7]: 120%; Activity [1]: 110% |
| 72% | 52% | 71% | CCN(CC)c1ccc(CN(C(=O)C(F)(F)F)c2c(-c3ccccc3)noc2C)cc1 | < 8% | – |
| 110% | 110% | – | CCN(CC)c1ccc(NC(=O)c2cn(C)cc2-c2cc(C)on2)cc1 | – | Activity [1]: 110% |
| 71% | 66% | 84% | CCN(CC)c1ccc(NC(=O)c2c(-c3ccsc3)noc2C)cc1 | < 8% | – |
| 75% | 41% | – | CCN(c1ccc(NC(=O)c2c(-c3ccccc3)noc2C)cc1)C(C)C | < 8% | Activity [2]: 34% |
| – | – | – | CCN(CC)c1ccc(NC(=O)c2csc3nnsc23)cc1 | – | Activity [12]: 130% |
| 79% | 44% | 47% | CCN(CC)c1ccc(NC(=O)c2c(-c3ccc(F)cc3)noc2C)cc1 | < 8% | – |

| Activity [4] | Activity [9] | Activity [10] | SMILES | Activity [6] | further results |
| --- | --- | --- | --- | --- | --- |
| – | – | – | CCN(CC)c1ccc(NC(=O)c2c(-c3ccccc3)nnn2CCc2ccccc2)cc1 | < 8% | Activity [2]: 34%; Activity [8]: 38% |
| – | – | – | CC(C)c1ccc(NC(=O)c2noc3c2CCc2sccc2-3)cc1 | – | Activity [7]: 120%; Activity [12]: 130% |
| – | – | – | Cc1onc(-c2ccccc2)c1COc1ccc(C(=O)O)cc1 | – | Activity [12]: 120% |
| – | – | – | CCN(CC)c1ccc(-n2c(=O)c3c(C)onc3c3ccccc32)cc1 | – | Activity [1]: 110% |
| 62% | 47% | 50% | CCN(CC)c1ccc(NC(=O)c2cnoc2-c2ccccc2)cc1 | < 8% | – |
| – | – | – | CCN(c1ccc(NC(=O)c2c(C)noc2-c2snnc2C)cc1)C(C)C | – | Activity [5]: 19% |
| 49% | 35% | 37% | CCN(CC)c1ccc(NC(=O)c2cc(C)oc2-c2ccccc2)cc1 | < 8% | Activity [11]: > 10% |
| 79% | 61% | 61% | CCN(CC)c1ccc(NC(=O)c2c(-c3ccncc3)noc2C)cc1 | < 8% | – |
| 100% | 78% | 84% | CCN(CC)c1ccc(NC(=O)c2c(C)noc2-c2cc(C)on2)cc1 | < 8% | – |
| – | – | – | CCN(CC)c1ccc(NC(=O)c2cnoc2C2CC2)cc1 | – | Activity [12]: 140% |
| – | – | – | CCN(c1ccc(NC(=O)c2c(C)noc2-c2cc(C)on2)cc1)C(C)C | – | Activity [7]: 120% |
| – | – | – | COc1ccc(-c2cc(NC(=O)c3ccc(C(C)(C)C)cc3)n[nH]2)cc1 | < 8% | Activity [8]: 40%; Activity [3]: Non-Toxic |
| – | 100% | – | CCc1noc(C)c1C(=O)Nc1ccc(N(CC)CC)cc1 | – | Activity [7]: 140%; Activity [1]: 160% |
| – | – | – | CCC(C)NC(=O)c1cc(-c2ccco2)on1 (centres undefined) | – | Activity [12]: 140% |
| 78% | 43% | 67% | CCC(OC)c1ccc(OCc2c(-c3ccccc3)noc2C)cc1 (racemic) | < 8% | – |
| – | 99% | 93% | CCN(CC)c1ccc(NC(=O)c2cn(C)nc2-c2cc(C)on2)cc1 | – | Activity [7]: 130% |
| – | – | – | CC(=O)c1ccc(NC(=O)c2cc(-c3ccco3)on2)cc1 | – | Activity [12]: 130% |
| – | – | – | Cc1onc(-c2ccccc2)c1NC(=O)c1ccc(N2CCN(C)CC2)cc1 | – | Activity [12]: 120% |
| – | – | – | CCN(c1ccc(NC(=O)c2c(C)noc2-c2ccccc2)cc1)C(C)C | < 8% | Activity [2]: 31%; Activity [11]: > 10%; Activity [8]: 41%; Activity [5]: 25% |
| 62% | 50% | 49% | CCN(CC)c1ccc(NC(=O)c2c(-c3ccccc3)noc2C)cc1 | < 8% | Activity [3]: > 10% |
| – | 37% | 41% | CC(=O)COC(=O)c1ccc(OCc2c(-c3ccccc3)noc2C)cc1 | < 8% | Activity [11]: > 10%; Activity [8]: 44% |
| 52% | 41% | 49% | CCN(CC)c1ccc(NC(=O)c2snnc2-c2ccccc2)cc1 | < 8% | – |
| – | 100% | 110% | CCN(CC)c1ccc(NC(=O)c2cc(C)oc2-c2cc(C)on2)cc1 | – | Activity [7]: 140% |

| SMILES | Activity [4] | Activity [9] | Activity [10] | Activity [6] | further results |
| --- | --- | --- | --- | --- | --- |
| Cc1onc(-c2ccccc2)c1C(=O)Nc1ccc(C#C[Si](C)(C)C)cc1 | 93% | 69% | 75% | < 8% | – |
